Screens as filed in PubChem.
Sampled rows, rich in hits. Any-hit rate of the full collection: about 4%.
MPTP inh: permeability transition pore inhibition. isolated mouse mitochondria, Ca2+ swelling absorbance, 30 min. AID 602449. inhibition, % at 10 µM. 360,000 compounds, 1.4% hits;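 active means inhibition of 50% or more, scaled per plate between neutral and stimulator controls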;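 further: 0% = DMSO wells given calcium and 100% = 1 mM EGTA wells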
GPR7 antag: antagonists of human GPR7 (neuropeptides B/W receptor 1); P48145; GPR7-expressing cells, fluorescence antagonist assay; inhibition, % at 4.4 µM; 290,000 compounds, 1.1% hits; AID 1861; in the data active means inhibition above about 16%, passing the limit was not always enough;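 further: cells stimulated with the agonist NPW; 0% = agonist with vehicle and 100% = vehicle without agonist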
TAAR1 ag: agonists of human TAAR1; Q96RJ0; CHO RD-HGA16 TAAR1, Fluo-8 calcium fluorescence; vehicle wells 0%, saturating PEA agonist 100%; activation, % at 3 µM; 360,000 compounds, 0.99% hits; AID 624467;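 active means activation above the mean activation of all test compounds in the run plus 3 SD, cut at about 38% in these data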
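test system = CHO RD-HGA16 cells carrying human TAAR1 plus Gα16 | schedule = 17-24 h seeding, 75 min 37 °C dye, 30 min RT | compound dosing = 3 µM single concentration | control set = DMSO and PEA EC100 | replicates = n 1 | signal = Fluo-8 fluorescence, 5 s baseline then 140 s kinetic read | measure = percent activation vs PEA EC100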
DAGLB inhibitor: diacylglycerol lipase beta (human) inhibition. Q8NCG7. HEK293T DAGLB membrane lysate, EnzChek fluorogenic substrate. inhibition, % at 5.17 µM. 340,000 compounds, 0.059% hits. AID 504411; in the data active means inhibition above about 34%;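 further: 0% = enzyme with vehicle and 100% = wells lacking enzyme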
Target sequence (Q8NCG7 whole entry, looked up): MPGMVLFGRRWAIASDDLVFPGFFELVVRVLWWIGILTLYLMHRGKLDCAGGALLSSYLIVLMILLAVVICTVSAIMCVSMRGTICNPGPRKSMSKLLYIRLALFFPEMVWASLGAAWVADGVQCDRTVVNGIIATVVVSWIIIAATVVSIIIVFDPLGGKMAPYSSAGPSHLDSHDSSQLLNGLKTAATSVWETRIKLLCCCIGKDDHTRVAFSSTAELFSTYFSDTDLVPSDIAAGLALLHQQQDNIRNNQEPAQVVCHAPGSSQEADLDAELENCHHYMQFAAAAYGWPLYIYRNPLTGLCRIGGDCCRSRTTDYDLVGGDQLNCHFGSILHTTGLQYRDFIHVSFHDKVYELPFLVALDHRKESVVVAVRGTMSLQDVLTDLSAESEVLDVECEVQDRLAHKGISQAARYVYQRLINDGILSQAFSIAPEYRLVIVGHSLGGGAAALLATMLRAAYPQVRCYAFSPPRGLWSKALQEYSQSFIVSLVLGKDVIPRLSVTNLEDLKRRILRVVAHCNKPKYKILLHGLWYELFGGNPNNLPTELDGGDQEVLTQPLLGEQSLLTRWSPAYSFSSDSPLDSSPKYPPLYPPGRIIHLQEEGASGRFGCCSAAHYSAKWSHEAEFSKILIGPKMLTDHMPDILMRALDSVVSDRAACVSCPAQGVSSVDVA
TAAR1 antag: human TAAR1 antagonism. inhibition, % at 3 µM. Q96RJ0. CHO RD-HGA16 TAAR1, Fluo-8 calcium fluorescence, antagonist. AID 624466. 360,000 compounds, 1.5% hits;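 active means inhibition above a per-plate cutoff, the mean inhibition of test compounds on that plate plus 3 SD, cut at about 49% in these data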;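 further: 0% = DMSO plus EC80 beta-PEA response and 100% = DMSO alone without agonist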
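Material: CHO RD-HGA16 cells bearing hTAAR1; compound dosing: one-point dosing, 3 µM nominal final; schedule: dye loading 75 min at 37 °C, then 30 min room temperature; measured by: calcium fluorescence with Fluo-8; control set: vehicle and agonist controls; replication: n of 1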
* = called active by the depositor; x = no result given.

SMILES	MPTP inh	GPR7 antag	TAAR1 ag	DAGLB inhibitor	TAAR1 antag
COc1cccc(C#Cc2ccc3c(c2)O[C@@H](CN(C)C(=O)c2ccccn2)[C@@H](C)CN([C@H](C)CO)S3(=O)=O)c1	-2	x	7	-1	49*
Cc1cc(C(=O)NNC(=O)c2ccc(C)c([N+](=O)[O-])c2)c(C)o1	-1	x	0	-2	-27
Oc1cc(-n2cccn2)c(O)cc1-n1cccn1	0	46*	-1	0	5
C=CCn1c(CSCc2ccc(C)cc2)nnc1SCC(=O)NCc1ccccc1	-3	1	18	-2	50*
CCS(=O)(=O)Nc1cccc(C2=NN(S(=O)(=O)c3ccc(F)cc3)C(c3cccs3)C2)c1 (centres undefined)	3	14	2	-4	4
COc1ccccc1N1CCN(C(=O)C2CCN(S(=O)(=O)c3ccc4c(c3)CC(C)N4C(=O)C3CC3)CC2)CC1 (centres undefined)	0	-7	13	-1	57*
CC(C)c1ccc(-n2c(-c3ccccc3)c[n+]3c2CCc2ccccc2-3)cc1	3	68*	4	5	15
CCC(C)(C)n1nnnc1C(c1ccc(OC)c(OC)c1)N1CCN(c2cccc(OC)c2)CC1 (centres undefined)	0	4	0	-3	1
CSc1nc(Oc2ccc(F)cc2F)cc(C(F)(F)F)n1	0	-5	3	-12	-22
COc1ccc(C(=O)NCCNc2nc3cc(C)cc(C)c3cc2C#N)nc1	4	x	0	x	-23
CC(=O)Nc1ccc(NC(=O)Nc2cccc(Cl)c2)cc1	0	1	40*	0	14
CC1(C(=O)NCc2ccc(Cl)c(Cl)c2)Oc2cccnc2NC1=O (centres undefined)	-2	13	53*	0	28
O=C(N/N=C/c1cccnc1)c1ccc(NC(=O)C(c2ccccc2)c2ccccc2)cc1	-3	-9	8	2	57*
CCCCCCCCN1C(=O)[C@@H](CC(=O)NCCCCc2ccccc2)C[C@@]2(C(=O)OC)C1=C[C@H](C(C)(C)C)O[C@@H]2C	x	x	10	x	-18
COc1ccc(NS(=O)(=O)c2ccc(NC(=S)NC(=O)C(C)C)cc2)cc1	1	20	77*	-3	20
COc1cccc(-n2nc(C#N)c(Cl)cc2=O)c1	0	41*	2	-25	39
CC(C)(C)C1=CC(CC(N)=O)(C(C)(C)C)OC1=O (centres undefined)	x	x	2	x	-23
CC(C)(C)[C@H]1COC(=O)[C@@H](Cc2ccc(F)cc2)C/C=C\C[C@@H](CC(=O)N[C@@H](CO)Cc2ccccc2)C(=O)N1	5	x	22	-4	58*
COC(=O)[C@@]1(Sc2ccc(C)cc2)CC(=O)N(c2ccc3c(ccn3C)c2)[C@@H]1c1ccccc1	0	x	3	x	55*
COc1ccc(NC(=O)N(C)C[C@@H]2OCc3cnnn3CCCC(=O)N([C@@H](C)CO)C[C@@H]2C)cc1	x	x	1	x	-14
C[n+]1ccc(/C=C/c2ccccc2O)c2ccccc21	0	4	5	3	-18
Cc1ccc(NC(=O)CSc2nc3ccccc3c(=O)n2CCCN2CCCCC2)cc1Cl	-1	25*	17	1	3
CCn1c(C)nc2cc(C(=O)NNC(=O)c3ccc(C)cc3)ccc21	-2	x	8	1	12
O=C(c1cc(-c2cccnc2)nc2ccc(Cl)cc12)N1CCN(S(=O)(=O)c2cccs2)CC1	0	-6	10	1	51*
CC(C)Oc1cc(F)ccc1-c1cc(C(=O)Nc2ccc(C(C)C)cc2)[nH]n1	2	x	-1	x	28
SMILES	MPTP inh	GPR7 antag	TAAR1 ag	DAGLB inhibitor	TAAR1 antag
C[C@H](CO)N1C[C@H](C)[C@H](CN(C)C(=O)Nc2cccc(F)c2)OCc2cnnn2CCCC1=O	x	x	2	x	4
COc1ccc2c(COC(=O)CC3Sc4ccccc4NC3=O)cc(=O)oc2c1 (centres undefined)	1	3	15	0	54*
CC(=O)N(C)c1ccc(NC(=O)Nc2ccc(C)c(C)c2)cc1	6	-11	34	0	58*
COc1cc(C(=O)NNC(=S)NC(=O)/C=C/c2ccccc2)cc(OC)c1OC	-3	-11	39*	0	23
O=C(O)CSc1ncnc2sc(-c3ccccc3)cc12	0	10	3	2	-18
O=C1Nc2ccccc2-n2nnnc2C1N1CCc2ccccc2C1 (centres undefined)	3	x	5	x	-3
Cc1ccc(SC(C)C(=O)Nc2ccc(S(=O)(=O)N3CCOCC3)cc2)cc1 (centres undefined)	4	-3	39*	0	22
CC(C)CCOc1ccc(Cl)cc1CN1CCOCC1	6	-9	39*	-7	45
Cc1nn(-c2ccccc2)c(Cl)c1/C=N/NC(=O)OC(C)(C)C	3	-12	13	-4	54*
O=C(/C=C/c1ccccc1)Nc1cccc(C(=O)NCCCCc2ccccc2)c1	3	x	12	-4	67*
O=C1OCC2=C1C(c1ccc(F)cc1)c1cc3c(cc1N2)OCO3 (centres undefined)	0	19*	0	2	-33
Cc1ccc(/C=N/NC(=O)c2nnn(-c3nonc3N)c2C(C)C)o1	0	5	38*	0	3
COc1cccc(/C=C2\SC(=S)N(CCCC(=O)N(CCO)c3ccccc3)C2=O)c1	-1	-17	4	9	49*
COc1cc(C(=O)OCC(=O)N2c3ccccc3NC(=O)C2(C)C)ccc1OCC(C)C	0	x	14	0	67*
O=C(c1ccc2c(c1)OCO2)N1CCC(Cc2ccccc2)CC1	2	19*	5	-18	-16
O=C(Nc1cc(Cl)ccc1Cl)N1CCCC1	0	-13	1	-1	7
Cc1cccnc1C(NC(=O)C1CCN(Cc2cn(C)c3ccccc23)CC1)c1ccc(Cl)cc1 (centres undefined)	3	x	32	x	16
CCOC(=O)C(C)N1c2cccc3cccc(c23)S1(=O)=O (centres undefined)	-1	x	-1	-2	-12
COc1ccccc1CCNC(=O)C(=O)NCC1OCCN1S(=O)(=O)c1ccc(OC)c(OC)c1 (centres undefined)	1	-4	40*	-2	-17
CSc1ncnc2c1ncn2CCCNc1ccc(C)c(C)c1	0	x	2	1	9
O=C(C=Cc1ccccc1)CC(c1ccccc1)N1CCOCC1 (centres undefined)	0	x	3	-5	-6
COc1ccc(CNC(=O)COC(=O)c2c(NC(C)=O)sc(C)c2C)cc1OC	1	x	-1	-3	-13
Cc1c(C(=O)N2CCOCC2)c(S(=O)(=O)Nc2ccc(C(C)C)cc2)c(C)n1C	-2	-1	1	1	-7
O=C(Cc1ccc(Cl)c(Cl)c1)Nc1ccccc1N1CCOCC1	20	-7	4	-1	18
CC1=C(C(=O)N2CCCCCC2)CC(CC(=O)NCCN2CCOCC2)C(=O)N1CCCN1CCCC1=O (centres undefined)	0	x	2	x	-2
CS(=O)(=O)Nc1cccc(NC(=O)c2cccc3c(-c4cccc(C(N)=O)c4)coc23)c1	1	x	8	x	66*
CN1Cc2c(N3CCOCC3)nc3sc(C(=O)c4ccc(Br)cc4)c(N)c3c2CC1(C)C	-8	44*	6	x	20
CCOC(=O)C1=C(COC(=O)/C=C/c2cccc(F)c2)NC(=O)NC1C (centres undefined)	0	x	18	5	52*
Cc1ccc(S(=O)(=O)N(C)C)cc1NC(=O)COc1ccccc1C(=O)Nc1ccccc1	0	x	14	-3	55*
